Laboratory results reported in BindingDB's records for doi:10.1021/jm00014a008 (Sterling Winthrop Research, 1995).

Target: Sodium channel protein type 5 subunit alpha (Homo sapiens, UniProt Q14524)
Test: Blockade of Na+ current in frog oocytes expressing human cardiac sodium channel (HH1)
Summary of the method: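 HH1 transcripts injected into Xenopus laevis oocytes, incubated at room temperature 24–72 h. Two-microelectrode voltage clamp (3 M KCl electrodes), bath NaCl 140, KCl 2, CaCl2 1.8, MgCl2 1, HEPES 5 mM, pH 7.5, 21–23 °C. Holding −100 mV; peak current at the I–V maximum measured before and after test agent; IC50 in μM.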

Sodium channel protein type 5 subunit alpha, sequence (Q14524 whole entry): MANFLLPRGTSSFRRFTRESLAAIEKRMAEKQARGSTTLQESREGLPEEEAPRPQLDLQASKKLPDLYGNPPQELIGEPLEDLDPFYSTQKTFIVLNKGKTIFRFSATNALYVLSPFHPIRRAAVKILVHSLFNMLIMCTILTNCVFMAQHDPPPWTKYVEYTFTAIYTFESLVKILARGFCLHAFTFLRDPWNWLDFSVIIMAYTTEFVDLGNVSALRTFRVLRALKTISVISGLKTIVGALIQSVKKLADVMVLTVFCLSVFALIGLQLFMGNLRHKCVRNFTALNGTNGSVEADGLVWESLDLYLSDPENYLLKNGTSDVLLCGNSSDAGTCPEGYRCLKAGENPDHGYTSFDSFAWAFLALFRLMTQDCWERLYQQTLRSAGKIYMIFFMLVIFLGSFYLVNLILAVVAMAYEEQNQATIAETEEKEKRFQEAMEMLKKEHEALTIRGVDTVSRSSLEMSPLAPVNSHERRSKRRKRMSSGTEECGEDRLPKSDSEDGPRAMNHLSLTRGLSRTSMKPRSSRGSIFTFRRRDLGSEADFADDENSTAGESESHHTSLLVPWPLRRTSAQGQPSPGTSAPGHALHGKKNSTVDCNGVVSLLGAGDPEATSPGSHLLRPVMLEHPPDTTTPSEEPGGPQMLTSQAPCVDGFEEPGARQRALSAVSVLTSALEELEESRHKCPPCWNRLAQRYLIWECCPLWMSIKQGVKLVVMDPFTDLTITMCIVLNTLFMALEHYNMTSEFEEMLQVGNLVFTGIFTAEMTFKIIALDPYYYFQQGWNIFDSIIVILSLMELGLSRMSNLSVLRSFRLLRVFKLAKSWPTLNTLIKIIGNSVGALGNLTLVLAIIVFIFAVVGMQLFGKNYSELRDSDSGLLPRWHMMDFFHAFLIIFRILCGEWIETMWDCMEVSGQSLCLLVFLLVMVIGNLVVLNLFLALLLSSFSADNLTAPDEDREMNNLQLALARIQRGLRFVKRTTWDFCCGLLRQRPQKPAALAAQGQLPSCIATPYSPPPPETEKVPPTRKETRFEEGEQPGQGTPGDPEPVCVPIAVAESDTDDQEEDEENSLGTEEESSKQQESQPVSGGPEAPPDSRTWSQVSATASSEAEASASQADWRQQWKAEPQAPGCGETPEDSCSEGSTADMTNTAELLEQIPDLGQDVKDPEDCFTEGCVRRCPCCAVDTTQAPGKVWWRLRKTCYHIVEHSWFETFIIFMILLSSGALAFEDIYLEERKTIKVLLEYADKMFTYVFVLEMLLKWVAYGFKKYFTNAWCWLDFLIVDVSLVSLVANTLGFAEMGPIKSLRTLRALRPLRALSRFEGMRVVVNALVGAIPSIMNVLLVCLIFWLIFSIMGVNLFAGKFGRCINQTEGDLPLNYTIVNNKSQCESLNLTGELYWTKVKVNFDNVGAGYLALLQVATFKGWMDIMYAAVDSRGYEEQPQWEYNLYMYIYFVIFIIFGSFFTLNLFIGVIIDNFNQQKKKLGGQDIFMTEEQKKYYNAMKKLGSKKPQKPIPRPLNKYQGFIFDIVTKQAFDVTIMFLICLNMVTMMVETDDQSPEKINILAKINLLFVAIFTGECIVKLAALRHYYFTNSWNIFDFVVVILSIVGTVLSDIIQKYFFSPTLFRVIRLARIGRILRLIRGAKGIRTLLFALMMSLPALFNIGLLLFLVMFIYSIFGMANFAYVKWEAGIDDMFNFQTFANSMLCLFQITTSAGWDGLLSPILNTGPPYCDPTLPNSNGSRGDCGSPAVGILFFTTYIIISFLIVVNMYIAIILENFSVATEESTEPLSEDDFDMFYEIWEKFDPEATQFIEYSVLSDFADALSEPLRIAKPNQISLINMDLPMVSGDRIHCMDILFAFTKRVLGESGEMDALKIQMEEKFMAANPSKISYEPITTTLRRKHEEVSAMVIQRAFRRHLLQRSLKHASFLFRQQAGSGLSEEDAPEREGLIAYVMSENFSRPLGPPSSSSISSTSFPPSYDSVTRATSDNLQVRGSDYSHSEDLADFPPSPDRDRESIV

With `CSc1ccc([C@H]2N=C(OCc3ccc(NS(C)(=O)=O)cc3)N(C)Cc3ccccc32)cc1` the IC50 was > 30 µM.
